Assay results pooled from the literature.
Protocols differ between the studies behind these lines.
Target: Serine/threonine-protein kinase 16 (STK16, Homo sapiens, UniProt O75716)

O=C1NC(=O)c2cc(Nc3ccc(F)cc3)c(Nc3ccc(F)cc3)cc21
remaining signal (cell-free assay; 0.5 µM): 85.8%

Cn1cnc(Br)c1C1=CN(c2ncnc3[nH]cnc23)CCS1
inhibition (enzyme activity; inhibitor; radiometric; 50 nM): 38.5%

CNC(=O)c1cc(Oc2ccc(NC(=O)Nc3ccc(Cl)c(C(F)(F)F)c3)cc2)ccn1
remaining signal (cell-free assay; 0.5 µM): 105%

Cc1ccc(C(=O)Nc2ccc(CN3CCN(C)CC3)c(C(F)(F)F)c2)cc1C#Cc1cnc2cccnn12
remaining activity (enzyme activity; inhibitor; 23.5 nM): 94%

CCCCNc1ncc2c(-c3ccc(F)cc3)nn(C[C@H]3CC[C@H](N)CC3)c2n1
inhibition (target engagement in cells; inhibitor; chemoproteomics; 20 mM): 56.4%

COc1cc(Nc2cnc(C#N)c(O[C@H](C)CN(C)C)n2)ncc1-c1cnn(C)c1
remaining activity (enzyme activity; inhibitor; radiometric; 10 µM): 91%

N#CCCc1ccc2c(c1)-c1[nH]c3ccc([N+](=O)[O-])cc3c1CC(=O)N2
remaining signal (cell-free assay; 0.5 µM): 87%

c1ccc(N2CCN(Cc3nc4ccccc4[nH]3)CC2)nc1
remaining binding (binding; competition with immobilised ligand; 1 µM): 87%

O=C(Nc1cnn(-c2csc(C(=O)NC3COC3)c2)c1)Nc1ccccc1Cl
remaining activity (enzyme activity; inhibitor; 5 µM): 98.6%

O=C(NCc1ncc(C(F)(F)F)cc1Cl)c1ccc2c(c1)C1(CCS(=O)(=O)CC1)[C@@H](C1CC1)N2S(=O)(=O)c1ccc(F)cc1
remaining binding (cell-free assay; competition with immobilised ligand; 1 µM): 99%

COc1cc(-c2cc(-c3ccc(N4CCNCC4)cc3)cnc2C)cc(OC)c1OC
inhibition (enzyme activity; inhibitor; 0.1 µM): 4%

CC(=O)Nc1c(C(C)=O)c(=O)n(C)c2nc(-c3ccc(Cl)cc3Cl)c(-c3ccc(Cl)cc3)cc12
remaining binding (cell-free assay; competition with immobilised ligand; 1 µM): 100%

Cc1sc(C(=O)NC2COC2)cc1-n1cc(NC(=O)Nc2c(F)cccc2Cl)cn1
remaining activity (enzyme activity; inhibitor; 10 µM): 94.4%

CN(C)C(=O)Cn1cc(-c2nc(C3(c4ccc(-c5cnc(N)nc5)cc4)CC3)no2)cn1
remaining binding (cell-free assay; competition with immobilised ligand; 1 µM): 100%

Cn1cncc1C1=CN(c2ncnc3[nH]cnc23)CCS1
inhibition (enzyme activity; inhibitor; radiometric; 50 nM): 22%

CN([C@@H]1CCc2c(CC(=O)O)c3cc(S(C)(=O)=O)ccc3n2C1)S(=O)(=O)c1ccc(F)cc1
remaining binding (cell-free assay; competition with immobilised ligand; 1 µM): 95%

CN1CC(Oc2cnc(C#N)cc2-c2ccn3nc(NC(=O)C4CC4)cc3c2)C1
inhibition (enzyme activity; inhibitor; 1 µM): 10%

Cn1cc(Cl)c2c(Oc3c(F)cc(Nc4cc(Cl)nc(N)n4)cc3F)ccnc21
remaining binding (cell-free assay; competition with immobilised ligand; 0.1 µM): 100%

FC(F)(F)Oc1cccc(-c2cnc3ccc(-c4ccncc4)nn23)c1
activity vs control (enzyme activity; inhibitor; radiometric; 1 µM): 120%
